ChEMBL document CHEMBL4359895, “Discovery and biological evaluation of darolutamide derivatives as inhibitors and down-regulators of wild-type AR and the mutants” (Eur J Med Chem, 2019)
Positions count from the first letter of the chain named. The source made the active and inactive calls. The calls are words filed in the database; no cut-off is given here.

Legend:
[1] = tested on: T1, Androgen receptor (Homo sapiens), P10275 [F877L]; assay: Inhibition of EGFP-tagged AR F876L mutant (unknown origin) transfected in human WPMY1 cells assessed as reduction in R1881-induced nuclear translocation of AR F876L at 20 uM incubated for 24 hrs by Hoechst 33342 staining based fluorescence microscopy; assay type: cell-based
T1 sequence (whole entry): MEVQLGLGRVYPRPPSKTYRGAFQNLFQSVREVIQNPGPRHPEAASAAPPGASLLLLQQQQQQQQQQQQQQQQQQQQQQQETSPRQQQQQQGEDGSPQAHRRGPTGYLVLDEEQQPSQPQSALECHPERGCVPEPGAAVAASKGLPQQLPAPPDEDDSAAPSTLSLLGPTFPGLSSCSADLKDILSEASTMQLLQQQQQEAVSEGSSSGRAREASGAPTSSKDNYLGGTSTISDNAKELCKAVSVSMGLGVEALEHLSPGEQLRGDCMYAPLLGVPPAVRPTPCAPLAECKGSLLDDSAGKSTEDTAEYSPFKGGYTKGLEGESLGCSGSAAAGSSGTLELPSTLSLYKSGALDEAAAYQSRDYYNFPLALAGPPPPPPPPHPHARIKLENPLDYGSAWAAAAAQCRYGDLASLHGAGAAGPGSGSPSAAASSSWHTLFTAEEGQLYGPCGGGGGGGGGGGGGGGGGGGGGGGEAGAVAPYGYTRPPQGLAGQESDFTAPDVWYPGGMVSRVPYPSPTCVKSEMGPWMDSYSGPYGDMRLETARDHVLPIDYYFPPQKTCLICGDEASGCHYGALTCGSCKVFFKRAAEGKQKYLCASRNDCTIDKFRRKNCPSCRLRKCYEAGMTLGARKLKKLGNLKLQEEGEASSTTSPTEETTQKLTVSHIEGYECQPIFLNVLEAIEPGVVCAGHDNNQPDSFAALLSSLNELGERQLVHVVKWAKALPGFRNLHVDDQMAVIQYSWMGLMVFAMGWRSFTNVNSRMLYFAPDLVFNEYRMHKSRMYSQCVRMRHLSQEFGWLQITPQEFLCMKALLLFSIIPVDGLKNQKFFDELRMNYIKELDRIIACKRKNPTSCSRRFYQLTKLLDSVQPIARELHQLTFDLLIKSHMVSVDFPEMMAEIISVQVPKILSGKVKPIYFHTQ
How it was run: (§1)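 WPMY-1 cells transfected with EGFP-tagged wt-AR or AR-F876L. Treated with vehicle or 20 µM compound, with or without 0.5 nM R1881, for 24 h. Nuclei labelled with Hoechst 33342 and AR localisation imaged by fluorescence.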

CWR22R = assay: Inhibition of AR protein expression in human 22Rv1 cells at 10 to 30 uM incubated for 24 hrs by Western blot analysis; assay type: functional, cell-based
How it was run: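 LNCaP, VCaP and 22Rv1 cells grown in medium with 10% (v/v) FBS. Treated with compounds or DMSO for 24 h. AR-full and AR splice-variant protein then assessed by western blot.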

VCaP = assay: Antiproliferative activity against human VCaP expressing AR assessed as reduction in cell viability incubated for 6 days by CCK-8 assay; assay type: functional, cell-based; details: 144 h
How it was run: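 Cell proliferation assay run on LNCaP/AR, VCaP, 22Rv1, PC-3 and L-02 cells, with PC-3 and L-02 serving as AR-independent toxicity controls. IC50 fitted in GraphPad Prism 5 as the mean of at least two experiments, each in duplicate. Deviations under 35%.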

LNCaP [2] = assay: Inhibition of AR splice variant 7 mutant gene expression in human LNCAP cells at 5 to 20 uM incubated for 24 hrs by qRT-PCR analysis; assay type: functional, cell-based
How it was run: (§2)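 LNCaP, VCaP and 22Rv1 cells treated with DMSO or compounds for 24 h. AR-full and AR-V7 mRNA measured by qRT-PCR and normalised to GAPDH. Mean ± SD, n = 3, compared with DMSO by two-tailed t test.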

[3] = Stability of compound in nutrient medium with fetal bovine serum and antibiotic incubated for 6 days by HPLC analysis; details: 144 h
[4] = molecular target: T2, Androgen receptor (Homo sapiens) (UniProt P10275); assay: Inhibition of EGFP-tagged AR (unknown origin) transfected in human WPMY1 cells assessed as reduction in R1881-induced nuclear translocation of AR at 20 uM incubated for 24 hrs by Hoechst 33342 staining based fluorescence microscopy; assay type: cell-based; how it was run: as §1
T2 sequence (whole entry): T1 sequence (whole entry) with L877F

LNCaP [5] = assay: Induction of androgen receptor splice variant 7 mutant degradation in human LNCAP cells at 30 uM incubated upto 26 hrs in presence of bortezomib/MG132 by Western blot analysis; assay type: functional, cell-based
LNCaP [6] = assay: Inhibition of AR splice variant 7 mutant gene expression in human LNCAP cells at 5 to 30 uM incubated for 24 hrs by qRT-PCR analysis; assay type: functional, cell-based; how it was run: as §2
[7] = Plasma concentration in Sprague-Dawley rat 30 mg/kg, po measured up to 24 hrs by LC-MS/MS analysis; assay type: ADME, organism-based
How it was run: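 Rats dosed orally at 30 mg/kg, compound formulated in 10% DMA / 90% PEG200. Plasma levels followed over time to build concentration-time curves, from which T1/2, Tmax, Cmax and AUC were derived.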

SMILES | inhibition [1] | inhibition (CWR22R) | IC50 (VCaP) [nM] | inhibition (LNCaP [2]) | Stability [3] | inhibition [4] | Activity (LNCaP [5]) | inhibition (LNCaP [6]) | Cmax [7] [ng/mL]
C[C@@H](Cn1ccc(-c2ccc(C#N)c(Cl)c2)n1)Nc1cccc2ncccc12 | Active | Active | 730 | Active | Stable | Active | – | – | –
C[C@@H](Cn1ccc(-c2ccc(C#N)c(Cl)c2)n1)Nc1ncnc2nc[nH]c12 | Active | – | 640 | – | Stable | Active | inactive | Active | 2650
